Results published in ChEMBL document CHEMBL1125592, “Calcium channel blocking and positive inotropic activities of ethyl 5-cyano-1,4-dihydro-6-methyl-2-[(phenylsulfonyl)methyl]-4-aryl-3- pyridine-carboxylate and analogues. Synthesis and structure-activity relationships” (J Med Chem, 1991).

Biological target: Voltage-gated L-type calcium channel (Rattus norvegicus, UniProt P22002+Q02485+P27732)
Experiment: Affinity to bind dihydropyridine receptor (DHP receptor) by inhibiting the radioligand [3H]nitrendipine
Assay type: protein assay
Procedure, shortened: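 [3H]nitrendipine displacement, rat brain cortical membranes. Each compound first screened at 1000 nM; if inhibition exceeded 40%, a four- to seven-point curve with unlabeled compound was run. IC50 generally mean of two experiments, each in triplicate. ">1000 nM" means under 40% inhibition of control binding at 1000 nM.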

Row | Compound | IC50
1 | CCO/C(O)=C1\C(CSc2ccc(Cl)c(Cl)c2)=NC(C)=C(C#N)C1c1ccccc1C(F)(F)F (stereo not given) | 69 nM
2 | CCO/C(O)=C1\C(CSc2ccc(Cl)cc2)=NC(C)=C(C#N)C1c1ccccc1C(F)(F)F (stereo not given) | 100 nM
3 | CCOC(=O)C1=C(C)N=C(C[S+]([O-])c2ccccn2)/C(=C(/O)OCC)C1c1ccccc1C(F)(F)F (stereo not given) | 10 nM
4 | CCOC(=O)C1=C(C)N=C(C[S+]([O-])c2ccc(OC)cc2)/C(=C(/O)OCC)C1c1ccccc1C(F)(F)F (stereo in doubt; 8a) | 21 nM
5 | CCOC(=O)C1=C(C)N=C(CSc2ccccc2)/C(=C(/O)OCC)C1c1ccccc1C(F)(F)F (stereo not given) | 1.6 nM
6 | CCOC(=O)C1=C(C[S+]([O-])c2ccccc2)N(CCN(CC)CC)C(C)=C(C#N)C1c1ccccc1C(F)(F)F (stereo not given) | > 1000 nM
7 | CCOC(=O)C1=C(C)N=C(C[S+]([O-])c2ccc(OC)cc2)/C(=C(/O)OCC)C1c1ccccc1C(F)(F)F (stereo in doubt; 8b) | 18 nM
8 | CCOC(=O)C1=C(C)N=C(CSc2ccccc2C)/C(=C(/O)OCC)C1c1ccccc1C(F)(F)F (stereo not given) | 49 nM
9 | CCCCc1ccc(S(=O)(=O)CC2=NC(C)=C(C#N)C(c3ccccc3C(F)(F)F)/C2=C(\O)OCC)c(C)c1 (stereo not given) | > 1000 nM
10 | CCO/C(O)=C1\C(CSc2ccncc2)=NC(C)=C(C#N)C1c1ccccc1C(F)(F)F (stereo not given) | 1000 nM
11 | CCO/C(O)=C1\C(CSc2ccc(OC)cc2)=NC(C)=C(C#N)C1c1ccccc1C(F)(F)F (stereo not given) | 71 nM
12 | CCOC(=O)C1=C(C)NC(C[S+]([O-])c2ccccc2C)=C(C(=O)OCC)C1c1ccccc1C(F)(F)F (stereo in doubt; 10b) | 170 nM
13 | CCOC(=O)C1=C(CSc2ccccc2)N(CCN(CC)CC)C(C)=C(C#N)C1c1ccccc1C(F)(F)F (stereo not given) | 1000 nM
14 | CCO/C(O)=C1\C(CSc2ccncc2)=NC(C)=C(C#N)C1c1cccc(Cl)c1Cl (stereo not given) | 1400 nM
15 | CCOC(=O)C1=C(C)N=C(C[S+]([O-])c2ccncc2)/C(=C(/O)OCC)C1c1ccccc1C(F)(F)F (stereo not given) | 37.4 nM
16 | CCO/C(O)=C1\C(CSc2ccccc2Cl)=NC(C)=C(C(=O)OC)C1c1ccccc1C(F)(F)F (stereo not given) | 36 nM
17 | CCOC(=O)C1=C(C)N=C(CSc2ccccn2)/C(=C(/O)OCC)C1c1ccccc1C(F)(F)F (stereo not given) | 51 nM
18 | CCCCc1ccc(SCC2=NC(C)=C(C#N)C(c3ccccc3C(F)(F)F)/C2=C(\O)OCC)c(C)c1 (stereo not given) | > 1000 nM
19 | CC1=C(C#N)C(c2ccccc2C(F)(F)F)/C(=C(\O)OCC(O)CO)C(CS(=O)(=O)c2ccccc2)=N1 (stereo not given) | > 1000 nM
20 | CCOC(=O)C1=C(C)NC(C[S+]([O-])c2ccccc2C)=C(C(=O)OCC)C1c1ccccc1C(F)(F)F (stereo in doubt; 10a) | 160 nM
21 | CCO/C(O)=C1\C(CS(=O)(=O)c2ccncc2)=NC(C)=C(C#N)C1c1cccc(Cl)c1Cl (stereo not given) | 434 nM
22 | CC1=C(C#N)C(c2ccccc2C(F)(F)F)C(C(=O)O)=C(C[S+]([O-])c2ccccc2)N1 (stereo not given) | > 1000 nM
23 | CCOC(=O)C1=C(C)N=C(CSc2ccccc2)/C(=C(/O)OCC)C1c1cccnc1 (stereo not given) | 523 nM
24 | CC1=C(C#N)C(c2ccccc2C(F)(F)F)C(C(=O)O)=C(CSc2ccccc2)N1 (stereo not given) | > 1000 nM
25 | CCOC(=O)C1=C(C)N=C(CSc2ccncc2)/C(=C(/O)OCC)C1c1ccccc1C(F)(F)F (stereo not given) | 32.5 nM

The remaining lines, values ahead:

Row | IC50 | Compound
26 | 720 nM | CCO/C(O)=C1\C(CS(=O)(=O)c2ccccc2)=NC(C)=C(C#N)C1c1ccccc1Cl (stereo not given)
27 | > 1000 nM | CCO/C(O)=C1\C(C[S+]([O-])c2ccc(NC(C)=O)cc2)=NC(C)=C(C#N)C1c1ccccc1C(F)(F)F (stereo not given)
28 | > 1000 nM | CO/C(O)=C1\C(C[S+]([O-])c2ccccc2)=NC(C)=C(C#N)C1c1ccccc1C(F)(F)F (stereo not given)
29 | > 1000 nM | CC1=C(C#N)C(c2ccccc2C(F)(F)F)/C(=C(\O)OCCN2CCOCC2)C(C[S+]([O-])c2ccccc2)=N1 (stereo not given)
30 | 1410 nM | CCO/C(O)=C1\C(CS(=O)(=O)c2ccncc2)=NC(C)=C(C#N)C1c1ccccc1C (stereo not given)
31 | > 1000 nM | CCO/C(O)=C1\C(CSc2ccccc2C)=NC(C)=C(C#N)C1c1ccccc1C(F)(F)F (stereo not given)
32 | > 1000 nM | CCO/C(O)=C1\C(CSc2ccncc2)=NC(C)=C(C#N)C1c1ccccn1 (stereo not given)
33 | > 1000 nM | CCOC(=O)C1=C(C[S+]([O-])c2ccccc2)NC(C)=C(C#N)C1c1cccc([N+](=O)[O-])c1 (stereo in doubt; 32a)
34 | > 1000 nM | CCO/C(O)=C1\C(CS(=O)(=O)c2ccccc2)=NC(C)=C(C#N)C1c1cccnc1 (stereo not given)
35 | 1000 nM | CO/C(O)=C1\C(CSc2ccccc2)=NC(C)=C(C#N)C1c1ccccc1C(F)(F)F (stereo not given)
36 | 267 nM | CCO/C(O)=C1\C(CSc2ccccc2F)=NC(C)=C(C#N)C1c1ccccc1C(F)(F)F (stereo not given)
37 | > 1000 nM | CCO/C(O)=C1\C(CSc2ccccc2)=NC(C)=C(C#N)C1c1ccccn1 (stereo not given)
38 | > 1000 nM | CCO/C(O)=C1\C(C[S+]([O-])c2ccc(Cl)cc2)=NC(C)=C(C#N)C1c1ccccc1C(F)(F)F (stereo not given)
39 | 1900 nM | CCO/C(O)=C1\C(C[S+]([O-])c2ccccn2)=NC(C)=C(C#N)C1c1ccccc1C(F)(F)F (stereo not given)
40 | 1600 nM | CCOC(=O)C1=C(C[S+]([O-])c2ccccc2)NC(C)=C(C#N)C1c1ccccc1C(F)(F)F (stereo in doubt; 29a)
41 | > 1000 nM | CCO/C(O)=C1\C(CSc2ccccn2)=NC(C)=C(C#N)C1c1ccccc1C(F)(F)F (stereo not given)
42 | 870 nM | CCO/C(O)=C1\C(CSc2ccccc2)=NC(C)=C(C#N)C1c1cccc([N+](=O)[O-])c1 (stereo not given)
43 | > 1000 nM | CCO/C(O)=C1\C(C[S+]([O-])c2ccccc2)=NC(C)=C(C#N)C1c1ccco1 (stereo not given)
44 | 366 nM | CCO/C(O)=C1\C(CSc2ccncc2)=NC(C)=C(C#N)C1c1ccccc1Cl (stereo not given)
45 | 713 nM | CCO/C(O)=C1\C(CS(=O)(=O)c2ccncc2)=NC(C)=C(C#N)C1c1ccccc1Cl (stereo not given)

Row | IC50 | Compound
46 | > 1000 nM | CCO/C(O)=C1\C(CS(=O)(=O)c2ccccc2)=NC(C)=C(C#N)C1c1ccccn1 (stereo not given)
47 | > 1000 nM | CCOC(=O)C1=C(C)N=C(C[S+]([O-])c2ccccc2)/C(=C(/O)OCC)C1c1cccnc1 (stereo not given)
48 | > 1000 nM | CCO/C(O)=C1\C(CS(=O)(=O)c2ccccc2)=NC(C)=C(C#N)C1c1cccc[n+]1[O-] (stereo not given)
49 | > 1000 nM | CCO/C(O)=C1\C(CSc2ccccc2Cl)=NC(C)=C(C#N)C1c1ccccc1C(F)(F)F (stereo not given)
50 | 1000 nM | CC1=C(C#N)C(c2ccccc2C(F)(F)F)/C(=C(\O)OCCC#N)C(CSc2ccccc2)=N1 (stereo not given)
51 | 1354 nM | CCO/C(O)=C1\C(CSc2ccccc2)=NC(C)=C(C#N)C1c1ccco1 (stereo not given)
52 | 27 nM | CCOC(=O)C1=C(C)N=C(C[S+]([O-])c2ccccc2)/C(=C(/O)OCC)C1c1ccccc1C(F)(F)F (stereo not given)
53 | 681 nM | CCO/C(O)=C1\C(C[S+]([O-])c2ccc(Cl)c(Cl)c2)=NC(C)=C(C#N)C1c1ccccc1C(F)(F)F (stereo not given)
54 | 450 nM | CCO/C(O)=C1\C(CSc2ccccc2)=NC(C)=C(C#N)C1c1ccccc1C(F)(F)F (stereo not given)
55 | > 1000 nM | CCO/C(O)=C1\C(CSc2ccccc2)=NC(C)=C(C#N)C1c1ccccc1 (stereo not given)
56 | > 1000 nM | CCO/C(O)=C1\C(C[S+]([O-])c2ccccc2)=NC(C)=C(C#N)C1C1CCCCC1 (stereo not given)
57 | 254 nM | CCO/C(O)=C1\C(CS(=O)(=O)c2ccccc2)=NC(C)=C(C#N)C1c1ccco1 (stereo not given)
58 | > 1000 nM | CCOC(=O)C1=C(C[S+]([O-])c2ccccc2)NC(C)=C(C#N)C1c1cccc([N+](=O)[O-])c1 (stereo in doubt; 32b)
59 | > 1000 nM | CCO/C(O)=C1\C(C[S+]([O-])c2ccccc2)=NC(C)=C(C#N)C1c1ccccn1 (stereo not given)
60 | > 1000 nM | CCOC(=O)C1=C(C[S+]([O-])c2ccccc2)N(C)C(C)=C(C#N)C1c1ccccc1C(F)(F)F (stereo not given)
61 | 1000 nM | CC1=C(C#N)C(c2ccccc2C(F)(F)F)/C(=C(\O)OCCO)C(C[S+]([O-])c2ccccc2)=N1 (stereo not given)
62 | > 1000 nM | CCO/C(O)=C1\C(C[S+]([O-])c2ccccc2)=NC(C)=C(C#N)C1c1ccccc1OC(F)F (stereo not given)
63 | > 1000 nM | CCO/C(O)=C1\C(C[S+]([O-])c2ccccc2)=NC(C)=C(C#N)C1c1ccccc1 (stereo not given)
64 | 580 nM | C=CCO/C(O)=C1\C(CSc2ccccc2)=NC(C)=C(C#N)C1c1ccccc1C(F)(F)F (stereo not given)

Species on record: Rattus norvegicus
Experiment: Cardiovascular activity in isolated rat heart, concentration producing 25% increase in CF (cardiac flow).
Assay type: functional
Procedure, shortened: (§1)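 Isolated Langendorff-perfused rat heart. Coronary flow (CF), LV +dP/dtmax and heart rate recorded during exposure to test agent. Value is the concentration giving a 25% rise in CF or in LV +dP/dtmax, mean ± SE. At least two hearts per compound.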

Row | Compound | EC25
65 | CO/C(O)=C1\C(C[S+]([O-])c2ccccc2)=NC(C)=C(C#N)C1c1ccccc1C(F)(F)F (stereo not given) | 1480 nM
66 | CCOC(=O)C1=C(C[S+]([O-])c2ccccc2)N(CCN(CC)CC)C(C)=C(C#N)C1c1ccccc1C(F)(F)F (stereo not given) | 500 nM
67 | CCOC(=O)C1=C(CS(=O)(=O)c2ccccc2)N(C)C2=C(C(=O)CCC2)C1c1ccccc1C(F)(F)F (stereo not given) | 180 nM
68 | CCO/C(O)=C1\C(C(C)S(=O)(=O)c2ccccc2)=NC2=C(C(=O)CCC2)C1c1ccccc1C(F)(F)F (stereo not given) | 1400 nM

Species on record: Rattus norvegicus
Experiment: Cardiovascular activity in isolated rat heart, concentration producing 25% increase in LV + dP/dtmax.
Assay type: functional
Procedure, shortened: as §1

Row | Compound | EC25
69 | CO/C(O)=C1\C(C[S+]([O-])c2ccccc2)=NC(C)=C(C#N)C1c1ccccc1C(F)(F)F (stereo not given) | 260 nM
70 | CCOC(=O)C1=C(C[S+]([O-])c2ccccc2)N(CCN(CC)CC)C(C)=C(C#N)C1c1ccccc1C(F)(F)F (stereo not given) | 330 nM
71 | CCOC(=O)C1=C(C[S+]([O-])c2ccccc2)NC(C)=C(C#N)C1c1cccc([N+](=O)[O-])c1 (stereo in doubt; 32a) | 2500 nM
72 | CCOC(=O)C1=C(CS(=O)(=O)c2ccccc2)N(C)C2=C(C(=O)CCC2)C1c1ccccc1C(F)(F)F (stereo not given) | <100 nM
73 | CCOC(=O)C1=C(C[S+]([O-])c2ccccc2)NC(C)=C(C#N)C1c1ccccc1C(F)(F)F (stereo in doubt; 29a) | 120 nM
74 | CCO/C(O)=C1\C(C(C)S(=O)(=O)c2ccccc2)=NC2=C(C(=O)CCC2)C1c1ccccc1C(F)(F)F (stereo not given) | <100 nM
75 | CCOC(=O)C1=C(C[S+]([O-])c2ccccc2)NC(C)=C(C#N)C1c1cccc([N+](=O)[O-])c1 (stereo in doubt; 32b) | 3000 nM
